# TRPC4 potent: positive allosteric modulators of TRPC4, primary screen, cell-based, mouse TRPC4beta, HEK293 mu-opioid, Fluo-4 calcium | 310,000 tested, 0.42% active | B-score at 10 µM | DAMGO EC20, Fluo-4 Ca2+ flux; active compounds read high | AID 2227, 2009;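 active = B-score of calcium response area above 5 SD of library B-scores, with initial fluorescence ratio within 5 SD of library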;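 note: B-score of integrated fluorescence ratio over time as area under calcium response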
# TRPC6 inh: mouse TRPC6 channel inhibitors, primary screen, cell-based, HEK293, membrane potential dye; Short transient receptor potential channel 6 (Mus musculus), Q61143; ACh-evoked depolarization; active compounds read low; B-score at 10 µM; 310,000 tested, 1.1% active; AID 2553, 2010;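 active = B-score under library mean minus 3 SD, initial fluorescence not abnormally high, positive integrated signal ratio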;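 note: B-score derived from integrated fluorescence ratio over the kinetic read; more negative B-score means stronger inhibition of depolarization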
# Target sequence (Q61143 whole entry, looked up): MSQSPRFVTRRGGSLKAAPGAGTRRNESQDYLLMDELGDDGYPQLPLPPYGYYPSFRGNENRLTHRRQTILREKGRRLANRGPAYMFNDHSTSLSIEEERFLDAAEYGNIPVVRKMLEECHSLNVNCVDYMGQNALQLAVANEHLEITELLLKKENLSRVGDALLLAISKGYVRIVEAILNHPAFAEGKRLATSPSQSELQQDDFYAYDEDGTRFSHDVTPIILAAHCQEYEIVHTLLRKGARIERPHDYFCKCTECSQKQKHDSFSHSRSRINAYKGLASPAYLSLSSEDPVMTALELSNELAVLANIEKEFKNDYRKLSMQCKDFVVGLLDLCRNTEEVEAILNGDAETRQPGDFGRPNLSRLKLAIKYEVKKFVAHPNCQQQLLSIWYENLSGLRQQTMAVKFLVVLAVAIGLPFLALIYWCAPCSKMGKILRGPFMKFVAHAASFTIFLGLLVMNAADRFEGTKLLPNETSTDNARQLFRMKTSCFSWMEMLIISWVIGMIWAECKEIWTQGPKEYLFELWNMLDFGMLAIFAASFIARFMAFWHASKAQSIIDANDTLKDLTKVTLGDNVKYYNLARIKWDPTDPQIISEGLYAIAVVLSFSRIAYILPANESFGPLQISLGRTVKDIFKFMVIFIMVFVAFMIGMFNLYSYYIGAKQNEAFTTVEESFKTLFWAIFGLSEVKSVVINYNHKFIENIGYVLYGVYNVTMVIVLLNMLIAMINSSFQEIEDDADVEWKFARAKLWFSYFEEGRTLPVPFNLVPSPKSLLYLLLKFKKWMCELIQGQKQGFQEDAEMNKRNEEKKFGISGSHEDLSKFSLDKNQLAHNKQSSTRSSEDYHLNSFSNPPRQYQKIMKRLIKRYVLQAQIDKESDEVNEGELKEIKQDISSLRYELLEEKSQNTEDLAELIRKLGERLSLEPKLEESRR
# TRPC4 act: activators of mouse TRPC4 channel, primary screen, Fluo4 calcium, HEK293 TRPC4beta/mu-opioid cells | B-score at 10 µM | AID 2237, 2010 | Short transient receptor potential channel 4 (Mus musculus), Q9QUQ5 | Fluo4 calcium fluorescence; active compounds read high | 310,000 tested, 0.49% active;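 active = B-score above 5 SD of library B-scores, and initial fluorescence ratio not above library mean plus 5 SD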;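 note: positive B-score marks a calcium rise read as TRPC4 activation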
#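 system = HEK293 cells stably co-expressing mouse TRPC4beta and mu-opioid receptor | schedule = Fluo4 dye loading 45 min at room temperature, 110 s recording | measure = B-scored integrated calcium fluorescence ratio | signal = Fluo4 calcium-sensitive dye fluorescence, kinetic, 1 Hz baseline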
# TRPC4 inh: inhibitors of mouse TRPC4 channel, primary screen, Fluo4 calcium, HEK293 TRPC4beta/mu-opioid cells; B-score at 10 µM; Short transient receptor potential channel 4 (Mus musculus), Q9QUQ5; DAMGO-evoked Fluo4 calcium flux; active compounds read low; 300,000 tested, 0.39% active; AID 2247, 2010;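 active = B-score over 3 SD under the library average, no early fluorescence shift, positive overall ratio signal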
#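 Material: HEK293 cells with stable TRPC4beta plus mu-opioid receptor expression / Probe or stimulus: DAMGO in two steps, submaximal then maximal / Compound: single concentration per test compound / Technique: kinetic Fluo4 fluorescence imaging of calcium influx / Read-out: per-well B score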
# TRPC6 act: mouse TRPC6 channel activators, primary screen, cell-based, HEK293, membrane potential dye. HEK293-TRPC6 membrane potential dye fluorescence; active compounds read high. Short transient receptor potential channel 6 (Mus musculus), Q61143. 310,000 tested, 0.13% active. B-score at 10 µM;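 active = B-score of the integrated fluorescence ratio above library mean plus 3 SD, and starting fluorescence ratio within library mean plus 5 SD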;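 note: higher score means more depolarization so channel activation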
# TRPC4 sel inh 2: second check of whether TRPC6 inhibitors also affect mouse TRPC4. inhibition, % at 10 µM. shares compounds with TRPC6 inh. HEK293 TRPC4/MOR, membrane potential dye fluorescence; channel activated by saturating DAMGO dose. 920 tested, 42% active. AID 2776;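 active = compounds whose fluorescence signal differed from control wells by over 3 SD, either direction, in both duplicate plates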
# TRPC4 spec: mouse TRPC4 modulation by TRPC6 hits, confirmation, selectivity assay for TRPC6 inhibitor project, cell-based, HEK293 TRPC4/mu-opioid, membrane potential dye. shares compounds with TRPC6 inh. membrane potential fluorescence. activity change, negative = inhibition, % at 10 µM. 920 tested, 61% active. AID 2777, 2010;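 active = rise or fall in signal beyond 3 SD of buffer-only wells in both replicate plates, either sign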;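 note: integrated kinetic ratio of fluorescence range over baseline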
# HEK293 MPD ctr 2-1: nonspecific membrane potential effects, parental HEK293, confirmation, counter-screen for TRPC6 inhibitor project, cell-based, second counter screen | signal change vs control, % at 10 µM | 920 tested, 31% active | parental HEK293 membrane potential dye fluorescence; maximal acetylcholine challenge after compound addition | shares compounds with TRPC6 inh;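 active = membrane potential signal moving either way by over 3 SD of the maximum-effect control, in both duplicate plates, meaning non-specific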
# HEK293 MPD ctr-1: membrane potential modulation in parental HEK293, confirmation, counter-screen for TRPC6 inhibitor project, cell-based | shares compounds with TRPC6 inh | 920 tested, 60% active | parental HEK293 membrane potential dye fluorescence | membrane potential signal change, % at 10 µM;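 active = membrane potential signal shifting up or down by more than 3 SD of buffer-only wells, on both duplicate plates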
# HEK293 MPD ctr-2: parental HEK293 membrane potential modulation, confirmation, counter-screen for TRPC6 modulator project, cell-based. AID 488924, 2010. 2,400 tested, 51% active. membrane potential signal change, % at 10 µM. membrane potential dye fluorescence. shares compounds with TRPC6 inh;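 active = membrane potential signal moves up or down beyond 5 SD from buffer-only wells, on both duplicate plates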
# HEK293 MPD ctr 2-2: second check of TRPC6 modulator effects in parental HEK293 cells; shares compounds with TRPC6 inh; membrane potential dye fluorescence; after compound, maximal acetylcholine stimulation; inhibition, % at 10 µM; 2,400 tested, 14% active;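 active = membrane potential signal drops by more than 5 SD from the mean control signal, in both duplicate plates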;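 note: plate controls were acetylcholine ECmax control wells for no effect and buffer only wells for full effect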
# TRPC4 ctr mod: TRPC4 modulation by TRPC6 hit compounds, confirmation, selectivity assay for TRPC6 modulator project, cell-based, HEK293 TRPC4/mu-opioid, membrane potential dye, mouse | shares compounds with TRPC6 inh | membrane potential fluorescence | percent change from control (negative = decrease, positive = increase), % at 10 µM | 2,400 tested, 69% active | AID 488927, 2010;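 active = membrane potential signal moved up or down beyond 5 SD of buffer control wells, in both duplicate plates, actives on both sides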;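 note: plate controls were assay buffer wells for no effect and DAMGO maximal-effect wells for full effect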
# TRPC4 ctr inh 2: second check of whether TRPC6 modulators also affect mouse TRPC4 | shares compounds with TRPC6 inh | HEK293 TRPC4/mu-opioid, membrane potential dye fluorescence; stimulated with maximal-effect DAMGO | inhibition, % at 10 µM | 2,400 tested, 55% active;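 active = drop in membrane potential signal beyond 5 SD of the control wells in both duplicate plates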;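 note: TRPC4 counter screen for TRPC6 hits run under conditions tuned for TRPC6 not TRPC4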
# TRPC6 inh conf: mouse TRPC6 channel inhibitors, confirmation, HEK293 cells, membrane potential dye, duplicate; shares compounds with TRPC6 inh; ACh-evoked depolarization; inhibition, % at 10 µM; 3,300 tested, 43% active;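 active = fluorescence ratio falls more than 5 SD below the full-stimulation control mean, in both duplicate runs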;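 note: integrated fluorescence ratio of peak minus minimum over baseline after agonist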
# TRPC6 act conf: mouse TRPC6 channel activators, confirmation, HEK293 cells, membrane potential dye, duplicate. shares compounds with TRPC6 inh. HEK293-TRPC6 membrane potential dye fluorescence, FDSS. activation, % at 10 µM. 2,800 tested, 11% active. AID 488961, 2010;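 active = ratio signal rise beyond 5 SD above unstimulated control wells' mean, seen in both duplicate runs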;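 note: plate controls were buffer EC0 wells for no effect and acetylcholine ECmax response for full effect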
# * = called active by the depositor; i = inactive; . = no result shown. Rows were chosen to be rich in hits. Some 2.3% of all compounds tested hit in one or more screens of this group.
SMILES,TRPC4 potent,TRPC6 inh,TRPC4 act,TRPC4 inh,TRPC6 act,HEK293 MPD ctr-2,HEK293 MPD ctr 2-2,TRPC4 ctr mod,TRPC4 ctr inh 2,TRPC6 inh conf,TRPC6 act conf,others
COc1ccccc1OCC(O)Cn1c(=N)n(Cc2ccccc2)c2ccccc21 (stereo unspecified),i,-6.4*,i,i,i,122%*,i,46%*,102%*,52%*,.,
O=C(CNC(=O)c1ccccc1F)N/N=C/c1cn[nH]c1-c1ccccc1,i,-5.8*,i,i,i,i,i,i,i,i,.,
CCN(CC)C(=O)COCc1cc(-c2ccc3c(c2)OCO3)on1,i,-7*,i,i,i,.,.,.,.,i,i,TRPC4 sel inh 2=i;TRPC4 spec=i;HEK293 MPD ctr 2-1=i;HEK293 MPD ctr-1=i
CC(C)CN(C(=O)COC(=O)c1nc(Cl)ccc1Cl)c1c(N)n(Cc2ccccc2)c(=O)[nH]c1=O,i,i,i,i,i,.,.,.,.,.,.,
Fc1ccc(N2CCN(C3=Nc4cccc5cccc3c45)CC2)cc1,i,-8.8*,i,i,i,-80%*,i,-38%*,74%*,68%*,i,
Cc1ccccc1-c1nc(CS(=O)(=O)CC(=O)NCc2ccccc2)c(C)o1,i,i,i,i,i,.,.,.,.,.,.,
O=C(CN1CCCCC1)N1c2ccccc2CCc2ccccc21,i,-6.5*,i,i,i,100%*,i,17%*,i,i,.,
Nc1c2c(nc3ccccc13)CSCC2,i,-7.2*,i,i,i,.,.,.,.,55%*,i,TRPC4 sel inh 2=13%*;TRPC4 spec=-30%*;HEK293 MPD ctr 2-1=i;HEK293 MPD ctr-1=-482%*
CC1c2ccccc2SC(CCCN(C)C)c2ccccc21 (stereo unspecified),i,i,i,i,i,.,.,.,.,.,.,
O=C(CNCc1ccccc1)NC1C2CC3CC(C2)CC1C3 (stereo unspecified),i,-5.8*,i,i,i,i,i,9.0%*,36%*,60%*,.,
CC(C)c1cc(C(C)C)c(S(=O)(=O)N2CCNCC2)c(C(C)C)c1,i,-5.8*,i,i,i,i,i,i,64%*,42%*,i,
COc1ccc(Cl)cc1N1C(=O)C2CCCN2C1c1cccc(F)c1 (stereo unspecified),i,i,i,i,i,.,.,.,.,.,.,
Cn1c(C(=O)NN)cc2cc(Oc3ccccc3)ccc21,i,i,i,i,i,.,.,.,.,.,.,
COc1cccc(NC(=O)c2ccccc2Oc2ccccc2)c1,i,-5.3*,i,i,i,i,i,14%*,i,i,i,
O=[N+]([O-])c1ccc(SCCc2ccncc2)cc1,i,i,i,i,i,.,.,.,.,.,.,
COc1ccc(CCNC(=O)C(=O)NCC2OCCN2S(=O)(=O)c2ccc(Br)cc2)cc1 (stereo unspecified),i,i,i,i,i,.,.,.,.,.,.,
Cn1c(=O)c(Nc2ccc(O)cc2)c2c3c(cccc31)C(=O)c1ccccc1-2,i,-6*,i,i,i,i,i,-27%*,59%*,i,i,
Cc1ccc(Cn2c(=N)n(CC(O)c3ccco3)c3ccccc32)cc1 (stereo unspecified),i,-5.6*,i,-8*,i,178%*,i,33%*,88%*,54%*,.,
CCCCn1c(=N)n(CC(O)COc2cccc(C)c2)c2ccccc21 (stereo unspecified),i,-6.7*,i,i,i,.,.,.,.,i,.,TRPC4 sel inh 2=38%*;TRPC4 spec=40%*;HEK293 MPD ctr 2-1=270%*;HEK293 MPD ctr-1=23%*
Cc1ccc(OCCCCCN2CCOCC2)c(Cl)c1,i,i,i,i,i,.,.,.,.,.,.,
CCOc1ccc2c(C)nc(NC3=NC(C)(C)C=C(C)N3)nc2c1,i,-5.1*,i,-9*,i,i,i,i,i,i,i,
O=S(=O)(NCC(c1cccnc1)N1CCN(c2ccc(F)cc2)CC1)c1ccccc1 (stereo unspecified),i,i,i,i,i,.,.,.,.,.,.,

# High-throughput results: PubChem, Johns Hopkins Ion Channel Center
